Measurements taken from ChEMBL document CHEMBL1123425, “Potential antitumor agents. 46. Structure-activity relationships for acridine monosubstituted derivatives of the antitumor agent N-[2-(dimethylamino)ethyl]-9-aminoacridine-4-carboxamide” (1986).
pIC50: −log10 of the molar value.

Experiments:
[1] = tested on: P388; experiment: Evaluated in vivo against P388 leukemia cells ( percent increase in life span of treated animals over that of control groups of tumor bearing untreated animals.); type: functional, Mus musculus
[2] = tested on: L1210; experiment: In vitro cytotoxicity against L1210 leukemia cells.; type: functional; details: Mus musculus, read-out: ID50 (the source's name)
Summary of the method: (§1)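 Cultured L1210 murine leukemia or HCT-8 human colon carcinoma cells were incubated with drug for 70 h. ID50 is the drug concentration (nM) that reduced cell number to 50% of untreated controls.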

[3] = tested on: HCT-8; experiment: In vitro cytotoxicity against HCT-8 human colon carcinoma cells.; type: functional; details: read-out: ID50 (the source's name); summary of the method: as §1
[4] = tested on: Mus musculus; experiment: In vivo optimal i.p. dose administered on days 1, 5, and 9 after i.p. inoculation of (10E6) P388 leukemia cells.; type: functional
Summary of the method: (§2)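 Mice received 10⁶ P388 leukemia cells i.p. Drug was dissolved in 0.1 mL of 30% v/v ethanol/water and given i.p. on days 1, 5 and 9 after inoculation. The optimal dose is expressed in mg/kg per day.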

[5] = tested on: P388; experiment: Evaluated in vivo against P388 leukemia cells ( percent increase in life span of treated animals over that of control groups of tumor bearing untreated animals.); k = no activity at all dose levels up to acutely toxic ones; type: functional, organism-based; details: Mus musculus; summary of the method: as §2
[6] = tested on: L1210; experiment: In vitro cytotoxicity against L1210 leukemia cells; type: functional; details: Mus musculus, read-out: ID50 (the source's name); summary of the method: as §1

Row | Compound | ILS [1] | pIC50 [2] | pIC50 [3] | OD [4] | ILS [5] | pIC50 [6]
1 | Cc1cccc2c(N)c3cccc(C(=O)NCCN(C)C)c3nc12 | 107% | 9.33 | 7.96 | 2.6 mg/kg/day | – | –
2 | CN(C)CCNC(=O)c1cccc2c(N)c3cccc(Cl)c3nc12 | 81% | 8.54 | 7.48 | 2.6 mg/kg/day | – | –
3 | CN(C)CCNC(=O)c1cccc2c(N)c3c(Cl)cccc3nc12 | – | 6.60 | 6.44 | 20 mg/kg/day | No activity | –
4 | Cc1cccc2nc3c(C(=O)NCCN(C)C)cccc3c(N)c12 | – | 6.47 | 6.60 | 8.9 mg/kg/day | No activity | –
5 | CN(C)CCNC(=O)c1ccc(Cl)c2c(N)c3ccccc3nc12 | 29% | 8.32 | 6.44 | 8.9 mg/kg/day | – | –
6 | Cc1ccc2c(N)c3cccc(C(=O)NCCN(C)C)c3nc2c1 | 20% | – | 6.92 | 2.6 mg/kg/day | – | –
7 | CN(C)CCNC(=O)c1cccc2c(N)c3ccc(Cl)cc3nc12 | – | 6.98 | 6.61 | 8.9 mg/kg/day | No activity | –
8 | COc1ccc2c(N)c3cccc(C(=O)NCCN(C)C)c3nc2c1 | – | – | – | 8.9 mg/kg/day | No activity | –
9 | COc1cccc2nc3c(C(=O)NCCN(C)C)cccc3c(N)c12 | – | 6.66 | 6.31 | 45 mg/kg/day | No activity | –
10 | COc1ccc2c(N)c3ccccc3nc2c1C(=O)NCCN(C)C | – | 6.52 | 6.11 | 20 mg/kg/day | No activity | –
11 | CN(C)CCNC(=O)c1cccc2c(N)c3ccccc3nc12 | – | – | 7.18 | 4.5 mg/kg/day | – | 7.82
12 | COc1ccc2nc3c(C(=O)NCCN(C)C)cccc3c(N)c2c1 | – | 6.17 | 6.22 | 13.3 mg/kg/day | No activity | –
13 | COc1cc(C(=O)NCCN(C)C)c2nc3ccccc3c(N)c2c1 | 72% | 8.54 | 7.49 | 5.9 mg/kg/day | – | –
14 | Cc1ccc2nc3c(C(=O)NCCN(C)C)cccc3c(N)c2c1 | – | – | 6.31 | 13.3 mg/kg/day | No activity | –
15 | CN(C)CCNC(=O)c1cccc2c(N)c3cc(Cl)ccc3nc12 | – | 6.14 | 6.31 | 13.3 mg/kg/day | No activity | –
16 | CN(C)CCNC(=O)c1cc(Cl)cc2c(N)c3ccccc3nc12 | – | 6.52 | 6.49 | 20 mg/kg/day | No activity | –
17 | Cc1cc(C(=O)NCCN(C)C)c2nc3ccccc3c(N)c2c1 | – | 6.23 | 6.37 | 30 mg/kg/day | No activity | –
18 | COc1ccc(C(=O)NCCN(C)C)c2nc3ccccc3c(N)c12 | 27% | 9.26 | 7.72 | 8.9 mg/kg/day | – | –
19 | COc1cccc2c(N)c3cccc(C(=O)NCCN(C)C)c3nc12 | 81% | 8.37 | 7.05 | 3.9 mg/kg/day | – | –
